# sEH inhibitor – blocks human soluble epoxide hydrolase activity; P34913; recombinant human sEH enzymatic activity assay; inhibition, % at 2 µM; actives 0.34% (n = 91,000); AID 707; in the data active = inhibition above about 80%
# Target sequence (P34913 whole entry, looked up): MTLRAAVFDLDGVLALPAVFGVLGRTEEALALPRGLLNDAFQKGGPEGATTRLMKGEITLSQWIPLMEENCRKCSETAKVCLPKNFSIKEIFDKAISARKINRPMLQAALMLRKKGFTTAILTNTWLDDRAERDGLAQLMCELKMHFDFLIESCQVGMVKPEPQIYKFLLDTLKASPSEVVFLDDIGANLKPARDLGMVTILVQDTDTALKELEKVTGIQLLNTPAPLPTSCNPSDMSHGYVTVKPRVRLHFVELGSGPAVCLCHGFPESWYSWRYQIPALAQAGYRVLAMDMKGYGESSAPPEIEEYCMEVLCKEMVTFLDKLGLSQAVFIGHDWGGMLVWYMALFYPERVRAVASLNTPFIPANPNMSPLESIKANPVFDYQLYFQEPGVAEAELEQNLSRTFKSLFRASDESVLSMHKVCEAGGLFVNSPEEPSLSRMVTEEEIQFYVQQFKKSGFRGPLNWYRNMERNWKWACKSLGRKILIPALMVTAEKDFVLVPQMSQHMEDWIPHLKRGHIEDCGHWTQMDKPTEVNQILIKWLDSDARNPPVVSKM
# BB579 growth dn – yeast BB579 growth reduction in restrictive medium | actives 0.51% (n = 140,000) | inhibition, % at 10 µM | S. cerevisiae BB579 growth, OD615, 48 h;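 active = inhibition above a set limit, 3 SD over the mean compound inhibition, cut at about 44% in these data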
#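 System: DeaD yeast strain BB579; buffer or medium: CSMM-D dextrose restrictive medium; technique: OD at 615 nm; schedule: 4 h cell preincubation, 48 h compound exposure, 30 °C humidified; doses: single 10 µM dose; controls: amphotericin B 10 µg/mL, positive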
# SDO1 yeast rescue – compounds rescuing growth of sdo1-depleted yeast, bone marrow failure model | S. cerevisiae sdo1-depleted JHY4D growth rescue, OD600 30 h; active compounds read high; pdr5 snq2 efflux-pump mutant strain | z-score at 10 µM | actives 0.21% (n = 140,000) | AID 817;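 active = z-score above 3 at both the 24 hr and the 30 hr optical density reads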
# Measles CPE – protection of cells from measles virus | Measles virus-infected cells, CPE protection, absorbance | protection (pct of control), % at 4 µM | actives 1.5% (n = 140,000); in the data active = protection mostly above about 24%, no sharp cut-off; inactive = mostly below about 26%
# sEH activator – soluble epoxide hydrolase (human) activation. actives 0.04% (n = 91,000). purified human sEH enzymatic activity, activator screen. activation, % at 2 µM. P34913; in the data active = activation above about 37%
# Yeast life ext – yeast lifespan extension | actives 0.68% (n = 130,000) | S. cerevisiae growth with nicotinamide, OD615; deaD strain in restrictive glucose medium | inhibition of the nicotinamide effect, % at 10 µM | AID 775;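 active = inhibition above a set limit, placed 3 SD over the median of all compounds, cut at about 26% in these data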
#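 System: Modified budding yeast, DeaD strain | Buffer or medium: Restrictive glucose medium | Also added: 1.5 mM nicotinamide | Doses: 10 µM single point, 0.25% DMSO | Schedule: 48 h compound exposure at 30 °C, humidified | Detection: Absorbance at 615 nm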
# A number is an active result; - = inactive; . = no result shown; + = active, no number. Only some compounds are listed: those with a hit (about 3% of all), similar ones and a draw of the others.
SMILES,sEH inhibitor,BB579 growth dn,SDO1 yeast rescue,Measles CPE,sEH activator,Yeast life ext
CCCCCC/C(C)=C1/SC(=S)NC1=O,-,95,-,-,-,-
CCCCCCCCCCCCCCCC(O)C(N)CO (stereo not drawn),.,100,-,-,.,-
CCOC(=O)C1(CC/C(C)=N\NC(N)=O)CC(C)(C)OC1=O (stereo not drawn),.,-,-,-,.,-
Cc1cc(C(=O)COC(=O)C2=NNC(=O)CC2)c(C)n1-c1ccccc1,-,-,-,-,-,-
CCOC(=O)c1cccc(NC(=O)C2(S(=O)(=O)c3ccc(Cl)cc3)CC2)c1,.,-,-,-,.,-
CCOC(=O)CN1C(=O)SC(CC(=O)Nc2nccs2)C1=O (stereo not drawn),-,-,-,36,-,-
CC1(C)c2ssc(=S)c2-c2ccccc2N1C(=O)CSC1=NCCS1,-,-,-,37.5,-,-
COc1ccc(NC(=S)N(CCc2nc3cc(C)c(C)cc3[nH]2)Cc2cccnc2)cc1,-,-,-,-,-,-
CN(C)c1ccc(N2CN=C3SCC(=O)N3C2)cc1,-,-,-,-,-,-
Clc1cccc(Cl)c1Cn1cnc2c(N3CCCCCC3)ncnc21,-,-,-,33,-,-
CCOc1ccc(NC(=O)CC2C(=O)N(C)C(=S)N2Cc2ccc3c(c2)OCO3)cc1 (stereo not drawn),.,-,-,-,.,.
Clc1ccc(N/N=C/c2ccncc2)cc1Cl,.,49,-,-,.,-
CCCNC(=O)C1CNc2ccccc2O1 (stereo not drawn),-,-,-,-,-,-
CCOC(=O)c1cnc(-n2nc(C)cc2C)nc1NC1CCCCC1,-,98,-,-,-,-
CN(C)CCCCOc1ccccc1-c1ccccc1,-,-,-,-,-,-
C=C(CC)C(=O)c1ccc(OCC(=O)O)c(Cl)c1Cl,.,-,-,-,.,58.5
CC(C)CNC(=O)CSc1nnc(CN2CCCCCC2=O)n1-c1ccccn1,-,-,-,-,-,28.7
CCN(CC)CC#CCC(C)(c1ccccc1)c1ccccc1,-,-,-,-,-,-
C#CCOCCOCCOCCNc1nc(N2CCOCC2)nc(N2CCN(C(=O)Cn3cc(CC(C)O)nn3)CC2)n1 (stereo not drawn),.,-,-,-,.,-
CN(C)CCOc1ccccc1Cc1ccccc1,.,-,-,44,.,-
O=C(CN(C(=O)CSc1nc2ccccc2o1)c1ccccc1F)NC1CCCCC1,.,-,-,-,.,-
O=C(COc1ccccc1)NCCc1cn2ccsc2n1,-,-,-,-,-,-
FC(F)Sc1nc(-c2ccccc2)c(-c2ccccc2)n1C(F)F,.,-,-,34,.,-
CSc1ccc(/C=N/NC(=O)CN2CCN(Cc3ccc(C)cc3)CC2)cc1,.,-,-,-,.,-
CN1CCN(c2ncnc3c2[nH]c2ccc(F)cc23)CC1,.,-,-,50,.,-
SMILES,sEH inhibitor,BB579 growth dn,SDO1 yeast rescue,Measles CPE,sEH activator,Yeast life ext
COc1ccc(Oc2c(-c3ccc(O)cc3O)n[nH]c2C)cc1,-,-,-,.,-,-
Cc1ccc(S(=O)(=O)N(C#N)c2nc(C)cc(C)n2)cc1,-,-,-,-,-,-
CN1CCN(c2ccc(S(=O)(=O)N3CCCCC3)cc2NC(=O)Cc2ccc(Cl)cc2)CC1,.,-,-,-,.,-
O=C(Cn1nc(C(F)(F)F)c2c1CCCC2)NCc1ccco1,-,-,-,-,-,-
CCOC(=O)CSc1nc2ccccc2c(=O)n1CC1CCC(C(=O)NCc2ccco2)CC1 (stereo not drawn),82,-,-,-,-,-
CC(=O)N1c2ccccc2C2(O)N=C(C)SC12 (stereo not drawn),.,62,-,-,.,-
Cc1cc(C)cc(-n2c(C)cc(C=C(C#N)C#N)c2C)c1,-,-,-,-,-,-
CC(C)CN(CC(C)C)c1nnc(N)s1,.,-,-,28,.,-
Clc1ccc(N/N=C/c2cccnc2)cc1,.,66,-,-,.,-
Cc1c(C(=O)O)oc2c1/C(=N\O)CC(C)(C)C2,.,-,-,44,.,-
OC1(c2ccccc2F)CCN(Cc2nnc(-c3ccccc3)o2)CC1,-,-,-,81,-,-
O=C(CCl)c1ccc(Cc2ncc(C(F)(F)F)cc2Cl)s1,-,-,-,-,-,68
Cc1cc(C)cc(N=Cc2ccc([N+](=O)[O-])s2)c1,.,99.9,-,-,.,-
CC1=C(C(=O)NCc2ccco2)C2(CCC(C)CC2)OC1=O (stereo not drawn),-,-,-,-,-,-
Cc1ccc2c(c1)N(C(=O)CCC(=O)O)CCO2,.,-,-,28,.,-
CCCCNC(C(=O)Nc1ccc([N+](=O)[O-])cc1Br)c1ccccc1 (stereo not drawn),.,-,-,-,.,-
Cc1nc2cc3ccccc3cc2c(=O)[nH]1,-,45,-,-,-,-
CCCCn1nc2cc(C(=O)NCc3ccc(C(F)(F)F)cc3C(F)(F)F)ccc2c1OCC,-,-,-,+,-,-
CC(=O)NC(CCS(C)(=O)=O)C(=O)Nc1ccc2c(c1)OCO2 (stereo not drawn),.,44,-,-,.,-
COc1cccc(Oc2cn[nH]c2-c2ccc(OC)cc2O)c1,-,-,-,-,-,-
CCCCn1nc2cc(C(=O)NCc3ccc(OC(F)(F)F)cc3)ccc2c1OC,-,-,-,-,-,-
COc1ccccc1-n1c(-c2cn(C)nc2C)n[nH]c1=S,.,-,-,-,.,-
Cc1cc(C)cc(NC(=O)CSc2ccc(-c3cccs3)nn2)c1,.,-,-,40.8,.,-
Cc1ccc(S(=O)(=O)C(C#N)c2nc3ccccc3nc2N2CCCC2)cc1 (stereo not drawn),-,-,-,-,-,72
COc1ccc(CNc2nc3ccccc3n2Cc2ccc(Cl)cc2)cc1OC,.,-,-,-,.,-
SMILES,sEH inhibitor,BB579 growth dn,SDO1 yeast rescue,Measles CPE,sEH activator,Yeast life ext
Cc1ccc2occ(C(=O)c3ccco3)c(=O)c2c1,-,-,-,-,-,-
CCOC(=O)CSc1nc2ccccc2c(=O)n1CC1CCCC1,-,-,-,-,-,.
Cc1ccc2[nH]c3c(N4CCOCC4)ncnc3c2c1,-,-,-,-,-,-
COc1ccc(C(=O)NCC(=O)NCC(=O)OCC(=O)C(C)(C)C)cc1,.,-,-,-,.,-
N#CC(C(=O)NCCc1ccccc1)c1nc2ccccc2nc1N1CCCCC1 (stereo not drawn),-,-,-,41,-,-
O=C(N/N=C/c1cc(Cl)cc([N+](=O)[O-])c1O)NC12CC3CC(CC(C3)C1)C2,.,-,-,-,.,-
O=C(Cc1ccccc1)Nc1nc(-c2cccs2)cs1,.,-,-,62,.,-

# From PubChem BioAssay
